Measured values as given in article PMC7286531 (Organic & biomolecular chemistry, 2020).

How the values were obtained:
[1] = tested on: STAT3 phosphorylated on tyrosine 705 (pSTAT3); assay: G-CSF-induced intracellular STAT3 phosphorylation assay in AML cell lines; assay type: cell-based, human; conditions: Kasumi-1 / Kasumi cells
How it was run: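 Kasumi-1 human AML cells (also other AML lines) were exposed to a concentration series of test compound and stimulated with G-CSF to induce STAT3 phosphorylation. Cells were then lysed, and STAT3 phosphorylated on Tyr705 was quantified with a fluorescent anti-pSTAT3 antibody. IC50 was taken from the concentration series; mean ±SD, n = 3.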

[2] = Stability in aqueous buffer under air; assay type: physicochemical; conditions: C188–9: within 4 hours

- stability in aqueous buffer in air, result in words [2]: Significant decomposition
SMILES: COc1ccc(S(=O)(=O)Nc2cc(-c3c(O)ccc4ccccc34)c(O)c3ccccc23)cc1 [C188–9]
- inhibition of G-CSF-induced STAT3 phosphorylation, result in words [1]: exceptionally resistant
